Test results as given in PubChem BioAssay.
Calls of active or inactive are those of the source.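 How the source made its calls, unless noted: active means GFP response above 150% of the DMSO level; inconclusive means fewer than 70 events counted for a yeast strain; inactive means the rest.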

Columns and labels:
[1] = RPL19A-GFP modulators, yeast TOR pathway, confirmation, cell-based, S. cerevisiae, flow cytometry, cherry picks, mother/daughter gates (AID 2270;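 active means GFP response below 50% of the DMSO control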); conditions: S. cerevisiae RPL19A-GFP strain, 3 h, at 10 µM, stronger effect = lower value, 100 = same GFP as DMSO wells
[2] = LAP4-GFP expression modulators in yeast, confirmation, cell-based, cherry picks, flow cytometry, mother/daughter gates (AID 2271;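 active means GFP response above 150% of the DMSO control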;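 further: ratio of sample to DMSO plate mean so 100% equals DMSO level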); conditions: S. cerevisiae LAP4-GFP strain, 3 h, at 10 µM, stronger effect = higher value, 100 means same as DMSO control
Method in brief: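 Measured by: GFP by flow cytometry. Test system: GFP-fusion yeast strain. Input: yeast cells seeded at OD600 of 0.2. Timing: 30 °C, 3 h compound incubation, rotating. Buffer or medium: synthetic complete medium for yeast. Benchmarks: DMSO-only negative wells, rapamycin 400 ng/mL positive wells. Compound: 10 µM single dose.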

[3] = modulators of MEP2-GFP levels in yeast, confirmation, S. cerevisiae, flow cytometry GFP, cherry picks (AID 2272;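 active means GFP response above 150% of the DMSO control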;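 further: ratio of well signal to plate DMSO mean so 100% equals DMSO level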); conditions: S. cerevisiae MEP2-GFP strain, 3 h, at 10 µM, stronger effect = higher value
[4] = AGP1-GFP expression modulators, hit retest, confirmation, cell-based, flow cytometry, S. cerevisiae, cherry picks (AID 2273);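 further: median GFP channel fluorescence over the whole cell population gate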; conditions: S. cerevisiae AGP1-GFP strain, 3 h, at 10 µM
[5] = modulators of CIT2-GFP expression in yeast, confirmation, S. cerevisiae, GFP fusion, cherry picks, mother/daughter gates (AID 2274); conditions: S. cerevisiae CIT2-GFP strain, flow cytometry, 3 h, at 10 µM, stronger effect = higher value
[6] = measured here: daughter cell gate
[7] = measured here: mother cell gate
[8] = measured here: daughter cell gate response
[9] = measured here: mother cell gate response

Row | Structure (SMILES) | GFP response vs DMSO [1] | GFP response vs DMSO [1, 6] | GFP response vs DMSO [1, 7] | GFP response relative to DMSO [2] | GFP response relative to DMSO [2, 8] | GFP response relative to DMSO [2, 9] | GFP response vs DMSO [3] | GFP response, % of DMSO [4] | GFP response, % of DMSO [5] | GFP response, % of DMSO [5, 6] | GFP response, % of DMSO [5, 7]
1 | COC(=O)c1ccc(/C=N/NC(=O)c2cccc(F)c2)cc1 | 99.9% (inactive) | 99.3% | 98.6% | 103% (inactive) | 102% | 101% | 104% (inactive) | 99.3% (inactive) | 99.3% (inactive) | 100% | 99.1%
2 | COc1ccc(C2CC(=O)C(C(c3ccc(O)cc3)C3C(=O)CC(c4ccc(OC)cc4)CC3=O)C(=O)C2)cc1 (configuration not stated) | 100% (inactive) | 101% | 101% | 93.7% (inactive) | 92% | 92% | 96.6% (inactive) | 101% (inactive) | 110% (inactive) | 110% | 109%
3 | O=C(c1ccccc1[N+](=O)[O-])n1cnc2ccccc21 | 100% (inactive) | 101% | 100% | 96.1% (inactive) | 98.2% | 96.2% | 94.4% (inactive) | 87.1% (inactive) | 117% (inactive) | 110% | 119%
4 | COc1ccc2ccccc2c1/C=N/Nc1cccc(C(=O)O)c1 | 99.4% (inactive) | 98.6% | 100% | 98.2% (inactive) | 99.1% | 98.4% | 105% (inactive) | 102% (inactive) | 103% (inactive) | 101% | 102%
5 | O=C(COC(=O)c1n[nH]c2ccccc12)c1cc(F)ccc1F | 99.5% (inactive) | 99% | 101% | 97.4% (inactive) | 98.7% | 98.3% | 97.8% (inactive) | 97.6% (inactive) | 97.8% (inactive) | 96.5% | 99.8%
6 | CC(C)c1nnc(-c2ccc(Cl)cc2)c(N(C)C)n1 | 98.9% (inactive) | 99.3% | 97.8% | 98.9% (inactive) | 96% | 99.5% | 103% (inactive) | 106% (inactive) | 100% (inactive) | 101% | 100%
7 | O=C1c2ccsc2SCCN1Cc1ccc(Cl)cc1 | 93.6% (inactive) | 86% | 97% | 135% (inactive) | 128% | 144% | 91.3% (inactive) | 93.9% (inactive) | 82.2% (inactive) | 80.1% | 82.6%
8 | CN1C(=O)/C(=N\OC(=O)c2cccc3ccccc23)c2ccccc21 | 102% (inactive) | 99.8% | 93.4% | 163% (active) | 140% | 154% | 110% (inactive) | 88.4% (inactive) | 99.3% (inactive) | 102% | 80.5%
9 | Cc1cc(OCc2ccc(C(=O)NN=C3CCCC3)cc2)ccc1Cl | 103% (inactive) | 98.7% | 96.1% | 132% (inactive) | 116% | 135% | 120% (inactive) | 101% (inactive) | 95.2% (inactive) | 91.5% | 89.1%
10 | COc1ccc(/C=C2/C(=O)ON=C2c2ccccc2)cc1OC | 102% (inactive) | 107% | 99.2% | 101% (inactive) | 102% | 99.5% | 102% (inactive) | 101% (inactive) | 102% (inactive) | 106% | 95.6%
11 | COCCN(CCOC)S(=O)(=O)c1ccc(C(=O)Nc2nnc(C)o2)cc1 | 100% (inactive) | 100% | 101% | 99.5% (inactive) | 97.5% | 98.4% | 99% (inactive) | 100% (inactive) | 102% (inactive) | 103% | 101%
12 | CCOC(=O)Cc1csc(NC(=O)c2sc3nc4cc(C)ccc4cc3c2N)n1 | 98.6% (inactive) | 100% | 89.8% | 104% (inactive) | 92% | 111% | 114% (inactive) | 104% (inactive) | 105% (inactive) | 102% | 104%
13 | O=C(COC(=O)/C=C/c1cccs1)Nc1nc(-c2ccccc2)cs1 | 101% (inactive) | 99.9% | 99.7% | 102% (inactive) | 101% | 101% | 105% (inactive) | 93.3% (inactive) | 99.7% (inactive) | 99.1% | 98.5%
14 | COc1ccc(Cc2nnc(NC(=O)c3ccccc3F)s2)cc1 | 97.6% (inactive) | 96.4% | 98.5% | 101% (inactive) | 105% | 101% | 100% (inactive) | 98.3% (inactive) | 100% (inactive) | 99.7% | 97.7%
15 | COc1ccc(NC(=S)N2CCC(c3ccccc3)C2)cc1 (configuration not stated) | 103% (inactive) | 98.8% | 98% | 97% (inactive) | 95.9% | 97.3% | 101% (inactive) | 98.6% (inactive) | 97.3% (inactive) | 93.8% | 94.4%
16 | C/C(=N\NC(=O)c1cccc(Br)c1)c1ccc(Br)cc1 | 96.7% (inactive) | 98.7% | 95% | 106% (inactive) | 97.5% | 107% | 103% (inactive) | 98.8% (inactive) | 98.6% (inactive) | 101% | 98.2%
17 | COc1ccc(-c2noc(CCC(=O)Nc3cccc(C)c3)n2)cc1 | 96.6% (inactive) | 96.7% | 96.2% | 109% (inactive) | 105% | 108% | 102% (inactive) | 96.9% (inactive) | 97.8% (inactive) | 98.3% | 94.5%
18 | CCn1c(=O)c(C(=O)NCCCO)c(O)c2ccccc21 | 102% (inactive) | 101% | 102% | 111% (inactive) | 111% | 112% | 114% (inactive) | 99.1% (inactive) | 106% (inactive) | 105% | 107%
19 | Cc1cc(N2CCC(C)CC2)n2ncc(-c3ccccc3)c2n1 | 99.9% (inactive) | 98.7% | 100% | 96.2% (inactive) | 94.1% | 98.3% | 97.8% (inactive) | 101% (inactive) | 102% (inactive) | 99.7% | 101%
20 | CC(=O)NN1C(=O)/C(=C/c2ccc(Br)o2)SC1=S | 103% (inactive) | 101% | 102% | 128% (inactive) | 122% | 126% | 139% (inactive) | 111% (inactive) | 153% (active) | 150% | 150%
21 | Cc1cccc(CS(=O)(=O)c2ncc(Cl)c(C(=O)NCc3ccccc3)n2)c1 | 99% (inactive) | 96.4% | 99.1% | 108% (inactive) | 108% | 108% | 100% (inactive) | 102% (inactive) | 95.2% (inactive) | 91.5% | 95.5%
22 | Cc1sc(NC(=O)c2cccs2)nc1-c1ccccc1 | 106% (inactive) | 95.7% | 105% | 110% (inactive) | 106% | 112% | 109% (inactive) | 97.5% (inactive) | 95.9% (inactive) | 93.8% | 95.6%
23 | Cc1[nH]n(-c2ccccc2)c(=O)c1/C=N/Nc1nncc(-c2ccccc2)n1 | 88.1% (inactive) | 85.8% | 88.9% | 149% (inactive) | 137% | 151% | 108% (inactive) | 110% (inactive) | 86% (inactive) | 84.1% | 83.8%
24 | Cc1cc(Cl)ccc1N1C(=O)CC(SCCC(=O)O)C1=O (configuration not stated) | 96.4% (inactive) | 97.6% | 95.3% | 103% (inactive) | 102% | 105% | 102% (inactive) | 97.8% (inactive) | 103% (inactive) | 103% | 101%
25 | O=C(/C(=C/O)N=Nc1ccc(Cl)cc1)c1ccncc1 | 101% (inactive) | 99.3% | 98.8% | 111% (inactive) | 101% | 115% | 132% (inactive) | 101% (inactive) | 90.3% (inactive) | 88.7% | 88.2%
26 | COc1cc(NC(=O)c2ccc(F)cc2)ccc1NC(=O)c1cc2ccccc2o1 | 98% (inactive) | 99.1% | 94.3% | 96.1% (inactive) | 96.6% | 96.2% | 101% (inactive) | 102% (inactive) | 94.7% (inactive) | 96.8% | 94.7%
27 | COc1cccc(/C=N/NC(=O)CCC(=O)Nc2ccc(Br)cc2)c1 | 98.9% (inactive) | 100% | 98% | 90.6% (inactive) | 92.9% | 90.3% | 108% (inactive) | 100% (inactive) | 98.6% (inactive) | 101% | 99.3%
